Data: ChEMBL document CHEMBL1124344, “5-Piperazinylalkyl-2(3H)-oxazolones with neuroleptic activity” (J Med Chem, 1989)

Key:
Dopamine receptor = experiment: Binding affinity against rat striatal membranes using [3H]spiroperidol as the radioligand, after 15 min of incubation in vitro at 37 degree C; set-up: species or system Striatum, Membrane
Method in brief: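 Crude rat striatal membranes were stored at –80 °C, then thawed and washed. They were incubated 15 min at 37 °C with drug (10⁻¹⁰ to 10⁻⁴ M), [3H]spiroperidol 0.5 nM, 1 μM pargyline and 0.1% ascorbic acid, then filtered, washed and counted. Nonspecific binding was defined with 1 μM haloperidol. IC50 was read from the displacement curve.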

Mus musculus [1] = experiment: Inhibitory activity against tremorine-induced tremors, after 1 hour of peroral administration in mouse at a dose of 60 mg/kg; format: functional; settings: route oral
Method in brief: (§1)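 Male mice fasted overnight, dosed orally with arabic gum suspension (10 mL/kg) 1 or 5 h before test, vehicle controls included. Tremorine 20 mg/kg ip given 1 h after compounds; central (tremor) and peripheral (salivation) parasympathetic signs recorded. ED50 = dose protecting 50% of animals, by probit analysis.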

Mus musculus [2] = experiment: Inhibitory activity against tremorine-induced salivation, after 5 hour of peroral administration in mouse at a dose of 60 mg/kg; format: functional; settings: route oral; method in brief: as §1
Rattus norvegicus [3] = experiment: Antagonistic activity against amphetamine-induced stereotypy, after 5 hour of peroral administration in rats; format: functional; settings: po
Method in brief: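 Male rats dosed orally (arabic gum suspension, 10 mL/kg, fasted overnight) 1 or 5 h beforehand. Amphetamine 7.5 mg/kg iv, with stereotyped movements scored as present or absent 1 h later. ED50 is the dose inhibiting stereotypy in 50% of rats, by probit analysis. Parenthetical entries give the maximal dose and percent activity.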

Mus musculus [4] = experiment: Suppression of aggressive behavior, after 5 hour of peroral administration in mouse; format: functional; settings: po
Method in brief: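 Male mice made aggressive by isolation in individual black cages for about 1 month plus weekly testosterone cyclopentylpropionate 250 mg/kg sc; pairs preselected for attack on a nonisolated male within 15 min. Oral dosing (arabic gum, 10 mL/kg) 1 or 5 h before test, overnight fast. ED50 = dose suppressing aggression in 50% of animals, probit analysis.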

Mus musculus [5] = experiment: Inhibition of spontaneous motor activity, after 5 hour of peroral administration in mouse; format: functional; settings: po
Method in brief: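 Mice fasted overnight, then dosed orally with compound (weighed as base) suspended in arabic gum, 10 mL/kg, with vehicle controls; 1 h pretreatment for screening tests, 1 or 5 h for others. Groups of five; locomotor activity counted 10 min in photocell activity cage, at least two groups per dose. ED50 = dose giving 50% inhibition versus controls, by probit analysis.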

Rattus norvegicus [6] = experiment: Inhibition against conditioned avoidance response, after 5 hour of peroral administration in rats; format: functional; settings: po
Method in brief: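 Male rats were trained in a shuttle box to avoid grid-floor shock by crossing compartments during a warning period. Dosing was oral as a gum arabic suspension at 10 mL/kg after an overnight fast. Percent inhibition was computed against a pretraining test. ED50 is the dose giving 50% inhibition.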

Canis familiaris = experiment: Antagonistic activity against apomorphine-induced emesis, after 1 hr of peroral administration in dogs; format: functional; settings: Canis lupus familiaris, po
Method in brief: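 Male and female dogs pretreated orally, then challenged with apomorphine 0.3 mg/kg sc. Complete protection from vomiting for 30 min after apomorphine is the criterion. ED50 is the dose protecting 50% of dogs, per Janssen's method.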

Mus musculus [7] = experiment: Inhibitory activity against tremorine-induced salivation, after 1 hour of peroral administration in mouse at a dose of 60 mg/kg; format: functional; settings: route oral; method in brief: as §1
Mus musculus [8] = experiment: Inhibitory activity against tremorine-induced tremors, after 5 hour of peroral administration in mouse at a dose of 60 mg/kg; format: functional; settings: route oral; method in brief: as §1
Rattus norvegicus [9] = experiment: Inhibitory activity against norepinephrine-induced lethality, after 5 hour of peroral administration in rat; format: functional; settings: po
Method in brief: (§2)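 Rats (80–90 g) dosed orally (arabic gum, 10 mL/kg) 1 or 5 h before norepinephrine 0.5 mg/kg iv, which kills unprotected rats within 30 min. ED50 is the dose protecting 50% of rats from lethality, by probit analysis.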

Rattus norvegicus [10] = experiment: Antagonistic activity against apomorphine-induced stereotypy in rats, by administering perorally; format: functional; settings: po
Method in brief: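 Male rats fasted overnight and given oral doses in arabic gum suspension (10 mL/kg) 1 h, or 1 and 5 h, before challenge. Apomorphine 3 mg/kg iv, with stereotypy observed 20 min later. ED50 is the dose inhibiting stereotypy in 50% of rats, per Janssen's method. Parenthetical entries give the maximal dose and percent activity.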

Rattus norvegicus [11] = experiment: Inhibitory activity against norepinephrine-induced lethality, after 1 hour of peroral administration in rat; format: functional; settings: po; method in brief: as §2
Rattus norvegicus [12] = experiment: Activity to evoke catalepsy in rats, by administering perorally; format: functional; settings: po
Method in brief: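 Rats fasted overnight and given oral doses in arabic gum suspension (10 mL/kg), 1 h before screening or 1 and 5 h before profile testing. Forelegs placed on a horizontal bar 7 cm high, three times at 5-min intervals. Immobility of at least 15 s counts as catalepsy. ED50 is the dose giving catalepsy in 50% of rats, by probit analysis. Parenthetical entries give the maximal dose and percent activity.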

Mus musculus [13] = experiment: Effect on skeletal muscle tone, after 5 hour of peroral administration in mouse; format: functional; settings: Muscle tissue, po
Method in brief: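 Male mice were placed for 1 h on a 60° inclined wire screen just after dosing and 4 h later. In a second test, trained mice hung by the forepaws from a horizontal 1.8 mm wire 15 cm up; normal mice touch it with a hind paw within 2 s and stay ≥1 min. ED50 is the dose making 50% fall. Dosing was oral in gum arabic suspension at 10 mL/kg after an overnight fast.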

Mus musculus [14] = experiment: Effect on skeletal muscle tone, after 1 hour of peroral administration in mouse; format: functional; settings: Muscle tissue, po
Method in brief: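 Male mice suspended by forepaws from a 1.8-mm wire stretched 15 cm above a plane. Trained normal mice touch the wire with a hind paw within 2 s (traction) and hang at least 1 min (suspension). Oral dosing 1 or 5 h before. ED50 is the dose making 50% of mice fall without traction and suspension.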

Mus musculus [15] = experiment: Anticonvulsant activity against electroshock-induced convulsions, after 1 hour of peroral administration in mouse; format: functional; settings: po
Method in brief: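 Male mice given oral drug in arabic gum suspension (10 mL/kg) after overnight fast, then challenged by maximal electroshock. Protection means absence of tonic hind-limb extension. ED50 is the dose protecting 50% of mice, by probit analysis.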

Mus musculus [16] = experiment: Anticonvulsant activity against electroshock-induced convulsions, after 5 hours of peroral administration in mouse; format: functional; settings: po
Method in brief: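 Compounds were dosed as bases suspended in arabic gum at 10 mL/kg orally, after an overnight fast, with vehicle controls. Protection meant no bilateral forepaw clonic seizures or head twitches (tryptamine), or no tonic hind-limb extension (the other two). ED50 is the dose protecting 50%, by probit analysis.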

Mus musculus [17] = experiment: Inhibitory activity against tremorine-induced salivation, after 5 hour of peroral administration in mouse; settings: po
Mus musculus [18] = experiment: Lethal dose in mice by administered the compound intraperitoneally; format: functional; settings: ip
Method in brief: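 Acute toxicity tested in mice by the intraperitoneal route. LD50 is the dose killing 50% of treated mice, computed by Finney probit analysis; values are approximate.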

Mus musculus [19] = experiment: Inhibitory activity against tremorine-induced salivation, after 1 hour of peroral administration in mouse; format: functional; settings: po; method in brief: as §1
Mus musculus [20] = experiment: Activity of inclined screen in mouse, after 5 hour of peroral administration in mouse; format: functional; settings: po
Method in brief: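 Male mice dosed orally (arabic gum suspension, 10 mL/kg, fasted overnight) 1 or 5 h before testing. Placed for 1 h on a wire screen bent at 60° to the horizontal. Ataxic or miorelaxed mice slide off. ED50 is the dose at which 50% of mice fall, by probit analysis. Ten animals per dose, with vehicle controls.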

Row | SMILES | IC50 (Dopamine receptor) | inhibition in vivo at 60 mg/kg (Mus musculus [1]) | inhibition in vivo at 60 mg/kg (Mus musculus [2]) | ED50 (Rattus norvegicus [3]) | ED50 (Mus musculus [4]) | ED50 (Mus musculus [5]) | ED50 (Rattus norvegicus [6]) | ED50 (Canis familiaris) | inhibition in vivo at 60 mg/kg (Mus musculus [7]) | inhibition in vivo at 60 mg/kg (Mus musculus [8]) | ED50 (Rattus norvegicus [9]) | ED50 (Rattus norvegicus [10]) | ED50 (Rattus norvegicus [11]) | ED50 (Rattus norvegicus [12]) | ED50 (Mus musculus [13]) | ED50 (Mus musculus [14]) | ED50 (Mus musculus [15]) | ED50 (Mus musculus [16]) | ED50 (Mus musculus [17]) | ED50 (Mus musculus [18]) | further results
1 | O=c1[nH]c(-c2ccc(F)cc2)c(CCN2CCN(c3cc(Cl)cc(Cl)c3)CC2)o1 [LODIPERONE] | 68 nM | 0% | 0% | 4.2 mg/kg | 8.5 mg/kg | 2.5 mg/kg | 6.4 mg/kg | 4 mg/kg | 0% | 0% |  |  |  |  |  |  |  |  |  |  | 
2 | COc1ccccc1N1CCN(CCCC(=O)c2ccc(F)cc2)CC1 [FLUANISONE] |  | 0% | 0% | 50 mg/kg | 20.1 mg/kg |  | 50 mg/kg |  | 0% | 0% | 5.6 mg/kg | 63.2 mg/kg | 1.9 mg/kg | 18 mg/kg |  |  |  |  |  |  | 
3 | COc1ccccc1N1CCN(CCc2oc(=O)[nH]c2-c2ccc(F)cc2)CC1 [ZOLOPERONE] | 250 nM |  |  | 12.4 mg/kg | 4.7 mg/kg | 20.3 mg/kg | 11.6 mg/kg | 0.7 mg/kg |  |  | 8.2 mg/kg | 10.4 mg/kg | 3.2 mg/kg | 55.6 mg/kg | 75 mg/kg |  |  |  |  |  | 
4 | CN(C)CCCN1c2ccccc2Sc2ccc(Cl)cc21 [CHLORPROMAZINE] |  |  |  | 13.6 mg/kg | 3.1 mg/kg |  | 10.3 mg/kg |  |  |  |  |  |  |  | 7.5 mg/kg | 2.7 mg/kg | 19.2 mg/kg | 10 mg/kg | 2 mg/kg | 2.7 mg/kg | ED50 (Mus musculus [19]): 2.5 mg/kg; ED50 (Mus musculus [20]): 7 mg/kg
5 | O=C(CCCN1CCC(O)(c2ccc(Cl)cc2)CC1)c1ccc(F)cc1 [HALOPERIDOL] |  |  |  | 0.39 mg/kg | 0.29 mg/kg | 0.35 mg/kg | 0.32 mg/kg |  |  |  |  |  |  |  |  | 17.1 mg/kg | 1.9 mg/kg | 0.38 mg/kg | 21.6 mg/kg | 0.23 mg/kg | ED50 (Mus musculus [19]): 4 mg/kg; ED50 (Mus musculus [20]): 6.5 mg/kg
